Laboratory results from ChEMBL document CHEMBL1143839, “Antiplasmodial activity of lauryl-lysine oligomers” (Antimicrob Agents Chemother, 2007).

How the values were obtained:
[1] = Ratio of LC50 for erythrocytes to IC50 for Plasmodium falciparum W2; assay type: functional
[2] = Ratio of IC50 for dog MDCK cells to IC50 for Plasmodium falciparum W2; assay type: functional
Plasmodium falciparum = assay: Antiplasmodial activity against Plasmodium falciparum W2 as reduced [3H]hypoxanthine uptake after 18 hrs
MDCK = assay: Cytotoxicity against dog MDCK cells after 3.5 hrs by Alamar blue assay; assay type: cell-based; conditions: Canis lupus familiaris
Outline: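 Cells grown to confluence (~3 days) with different compound concentrations in parallel cultures. Viability then read by Alamar blue fluorescence 3.5 h after dye addition. Cycloheximide 10 µM added at start as positive control. IC50 taken as concentration reducing viability by 50%. At least two independent experiments in duplicate.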

[3] = Toxicity against human erythrocytes assessed as hemolysis at 100 uM after 1 hr; assay type: cell-based, Erythrocyte; conditions: read-out: Activity
Outline: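 Heparinized fresh human blood washed three times in PBS (200 × g, 2 min), mixed with compound in PBS to 4% hematocrit. Incubated 1 h at 37°C with stirring, then centrifuged. Supernatant absorbance read at 460 nm. PBS alone gave baseline and 0.4% Triton X-100 gave 100% lysis. At least two independent experiments.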

NCCCCCCCCCCCC(=O)NC(CCCCN)C(=O)NCCCCCCCCCCCC(=O)NC(CCCCN)C(=O)NCCCCCCCCCCCC(=O)NC(CCCCN)C(=O)O (stereo not given)
Ratio LC50/IC50 [1]: 10734
Ratio IC50 [2]: 650
IC50 (Plasmodium falciparum): 0.14 µM
IC50 (MDCK): 91 µM
hemolysis at 1 h, 100 µM [3]: 3.4%

NCCCCC(N)C(=O)NCCCCCCCCCCCC(=O)NC(CCCCN)C(=O)NCCCCCCCCCCCC(=O)NC(CCCCN)C(=O)O (stereo not given)
Ratio LC50/IC50 [1]: >6300
Ratio IC50 [2]: >51
IC50 (Plasmodium falciparum): 7.85 µM
IC50 (MDCK): > 400 µM
hemolysis at 1 h, 100 µM [3]: < 0.1%

CCCCCCCCCCCC(=O)NC(CCCCN)C(=O)NCCCCCCCCCCCC(=O)NC(CCCCN)C(=O)O (stereo not given)
Ratio LC50/IC50 [1]: 288
Ratio IC50 [2]: >28
IC50 (Plasmodium falciparum): 3.54 µM
IC50 (MDCK): > 100 µM
hemolysis at 1 h, 100 µM [3]: 4.9%

NCCCCCCCCCCCC(=O)NC(CCCCN)C(=O)NCCCCCCCCCCCC(=O)NC(CCCCN)C(=O)NCCCCCCCCCCCC(=O)NC(CCCCN)C(=O)NCCCCCCCCCCCC(=O)NC(CCCCN)C(=O)O (stereo not given)
Ratio LC50/IC50 [1]: 126
Ratio IC50 [2]: >47
IC50 (Plasmodium falciparum): 1.59 µM
IC50 (MDCK): > 75 µM
hemolysis at 1 h, 100 µM [3]: 24.6%

NCCCCC(N)C(=O)NCCCCCCCCCCCC(=O)NC(CCCCN)C(=O)O (stereo not given)
Ratio LC50/IC50 [1]: >700
Ratio IC50 [2]: >12
IC50 (Plasmodium falciparum): 68.2 µM
IC50 (MDCK): > 800 µM
hemolysis at 1 h, 100 µM [3]: < 0.1%

CCCCCCCCCCCC(=O)NC(CCCCN)C(=O)NCCCCCCCCCCCC(=O)NC(CCCCN)C(=O)NCCCCCCCCCCCC(=O)NC(CCCCN)C(=O)NCCCCCCCCCCCC(=O)NC(CCCCN)C(=O)O (stereo not given)
Ratio LC50/IC50 [1]: 2317
Ratio IC50 [2]: 1052
IC50 (Plasmodium falciparum): 0.08 µM
IC50 (MDCK): 37 µM
hemolysis at 1 h, 100 µM [3]: 26.1%

CCCCCCCCCCCC(=O)NC(CCCCN)C(=O)NCCCCCCCCCCCC(=O)NC(CCCCN)C(=O)NCCCCCCCCCCCC(=O)NC(CCCCN)C(=O)O (stereo not given)
Ratio LC50/IC50 [1]: 442
Ratio IC50 [2]: 88
IC50 (Plasmodium falciparum): 0.85 µM
IC50 (MDCK): 75 µM
hemolysis at 1 h, 100 µM [3]: 13.3%

NCCCCC(N)C(=O)NCCCCCCCCCCCC(=O)NC(CCCCN)C(=O)NCCCCCCCCCCCC(=O)NC(CCCCN)C(=O)NCCCCCCCCCCCC(=O)NC(CCCCN)C(=O)O (stereo not given)
Ratio LC50/IC50 [1]: 1263
Ratio IC50 [2]: >157
IC50 (Plasmodium falciparum): 1.72 µM
IC50 (MDCK): > 270 µM
hemolysis at 1 h, 100 µM [3]: 2.3%

NCCCCCCCCCCCC(=O)NC(CCCCN)C(=O)NCCCCCCCCCCCC(=O)NC(CCCCN)C(=O)O (stereo not given)
Ratio LC50/IC50 [1]: 7714
Ratio IC50 [2]: >32
IC50 (Plasmodium falciparum): 4.63 µM
IC50 (MDCK): > 150 µM
hemolysis at 1 h, 100 µM [3]: 0.14%
